Test results taken from publication PMC3663483 (Nature, 2012).

Tests used:
[1] = system: 4EBP1 and p70S6K1/2 phosphorylation; experiment: Preclinical trial in Pten L/L mice: mTOR effector phosphorylation; type: in vivo, mouse; conditions: INK128 1 mg/kg or RAD001 10 mg/kg daily gavage
How it was run: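 Nine- and twelve-month-old PtenL/L mice were dosed daily by oral gavage, with vehicle 5% […], 15% NMP, 80% water. Whole prostates were removed, microdissected, frozen in liquid nitrogen and pulverised. Protein lysates were immunoblotted with antibodies to phospho-4EBP1 T37/46, 4EBP1, phospho-p70S6K T389, phospho-rpS6 S240/244 and rpS6.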

[2] = system: multiple cancer cell lines; experiment: Apoptosis analysis; type: cell-based, human
How it was run: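 LNCaP and A498 cells, after treatment, were labelled with Annexin V-FITC and propidium iodide per kit instructions. Annexin/PI staining was acquired by flow cytometry to score apoptotic cells.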

[3] = system: Pten^L/L prostate cancer mouse model; type: in vivo; conditions: Pten L/L mice; for apoptosis in prostate / cell proliferation in prostate: INK128 1 mg/kg or RAD001 10 mg/kg daily gavage
How it was run: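 PtenL/L mice aged nine or twelve months were given daily oral gavage; vehicle was 5% polyvinylpropyline, 15% NMP, 80% water. Body weight was taken every 3 days for toxicity. In the 28-day study, prostates were MRI-imaged at 14 T on days 0 and 28. Prostates and lymph nodes were formalin-fixed and cut as 5 μm paraffin sections. Nodes were stained for CK8 and androgen receptor, and metastasis areas were measured.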

[4] = system: GFP-labelled PC3 cells; experiment: Real-time imaging of cell migration; type: cell-based, human; conditions: starting at 6 h of treatment
How it was run: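 GFP-labelled PC3 cells were plated on poly-D-lysine-coated chamber slides and left to adhere for 24 h. Wells were then scratch-wounded. Wide-field fluorescence time-lapse was run under CO2 and temperature control, with DIC and GFP frames every 2 min. Cell centroids were tracked manually to give xy paths, velocity and distance. Analysis covered hours 3–4 and 6–7 of treatment, with 34 cells per condition and ANOVA.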

[5] = system: mTOR effectors 4EBP1, p70S6K1/2 and AKT; experiment: Western blot of downstream mTOR effectors in PC3 cells; type: cell-based, human; conditions: PP242 2.5 μM, rapamycin 50 nM, 3-h treatment
[6] = system: PC3 human prostate cancer cells; experiment: Ribosome profiling of PC3 cells; type: cell-based; conditions: 3 h, rapamycin 50 nM
[7] = system: Jurkat lymphoid cell line; conditions: cited from earlier work

Structure (SMILES) | 4EBP1 and p70S6K1/2 phosphorylation [1] | programmed cell death [2] | decrease in prostatic intraepithelial neoplasia (PIN) lesions ([3]; INK128 1 mg/kg daily gavage) [%] | prostate cancer volume ([3]; INK128 1 mg/kg daily gavage, MRI day 0 and day 28) | apoptosis in prostate [3] | cell proliferation in prostate [3] | cancer cell migration [4] | regression of PIN lesions ([3]; RAD001 10 mg/kg daily gavage) | activity of downstream mTOR effectors 4EBP1, p70S6K1/2 and AKT [5] | effect on gene expression by ribosome profiling [6] | sensitivity to rapamycin treatment [7]
CC(C)n1nc(-c2ccc3oc(N)nc3c2)c2c(N)ncnc21 [INK128] | completely restored to wild-type levels | induced programmed cell death | 50 | marked reduction | tenfold increase | decreased proliferation | inhibits cancer cell migration |  |  |  | 
CO[C@H]1C[C@@H]2CC[C@@H](C)[C@@](O)(O2)C(=O)C(=O)N2CCCC[C@H]2C(=O)O[C@H]([C@H](C)C[C@@H]2CC[C@@H](OCCO)[C@H](OC)C2)CC(=O)[C@H](C)/C=C(\C)[C@@H](O)[C@@H](OC)C(=O)[C@H](C)C[C@H](C)/C=C/C=C/C=C/1C [RAD001] | only decreased p70S6K1/2 phosphorylation levels |  |  |  | no significant effect | limited decrease |  | only partial regression |  |  | 
CO[C@H]1C[C@@H]2CC[C@@H](C)[C@@](O)(O2)C(=O)C(=O)N2CCCC[C@H]2C(=O)O[C@H]([C@H](C)C[C@@H]2CC[C@@H](O)[C@H](OC)C2)CC(=O)[C@H](C)/C=C(\C)[C@@H](O)[C@@H](OC)C(=O)[C@H](C)C[C@H](C)/C=C/C=C/C=C/1C [rapamycin] |  |  |  |  |  |  |  |  | only blocks p70S6K1/2 activity | did not markedly affect gene expression | particularly sensitive
